Source: ChEMBL document CHEMBL5029186, “Searching for New Microbiome-Targeted Therapeutics through a Drug Repurposing Approach” (J Med Chem, 2021)

Legend:
[1] = Drug metabolism in mini gut model assessed as metabolite formation by LC-MS/MS analysis; type: ADME, tissue-based
Method in brief: (§1)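 Anaerobic mini gut model: stool homogenized in pre-reduced mGAM (10 mL/g), settled 5 min, 50 μL slurry into 450 μL mGAM; compound 20 μM in DMSO (final DMSO 0.22%); 37 °C, 5% H₂/10% CO₂/85% N₂, up to 24 h; donor 1; triplicate. Supernatant acetonitrile-precipitated (1:3), LC–MS at 45 °C, 0.45 mL/min; metabolites analysed versus feces-free reference incubation in mGAM.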

[2] = Drug metabolism in human gut microbes assessed as metabolite formation by LC-MS/MS analysis; type: ADME; method in brief: as §1
[3] = Stability of compound in mini gut model at 24 hrs by LC-MS analysis; type: ADME, tissue-based
Method in brief: (§2)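 Compound 20 μM (DMSO vehicle, final 0.22%) incubated anaerobically at 37 °C in mGAM inoculated with donor 1 fecal slurry (1:10 slurry, 50 μL into 450 μL) and in bacteria-free mGAM as reference, up to 24 h, triplicate. Samples mixed with 3 volumes cold acetonitrile, centrifuged 21,100g 15 min 4 °C; supernatant analysed by LC–MS (45 °C, 0.45 mL/min) for remaining parent drug.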

[4] = Stability of compound in mini gut model assessed as half life by LC-MS analysis; type: ADME, tissue-based; method in brief: as §2
[5] = Stability in human gut microbes assessed as half life by LC-MS analysis; type: ADME; method in brief: as §2

SMILES | Drug metabolism [1] | Drug metabolism [2] | Stability [3] | half-life [4] [h] | half-life [5] [h]
Cl.Oc1noc2c1CCNC2 | Metabolite_Notdetected | Metabolite_Notdetected | Unstable |  | 
N[C@@H](Cc1ccc(O)c(O)c1)C(=O)O [LEVODOPA] | Metabolite_Notdetected | Metabolite_Detected |  | 30 | 30
O=S(=O)([O-])CCS.[Na+] [MESNA] | Metabolite_Detected | Metabolite_Detected | Unstable |  | 
C1N2CN3CN1CN(C2)C3 [METHENAMINE] | Metabolite_Notdetected | Metabolite_Detected |  | 10 | 10

Further lines, results first:

Drug metabolism [1] | Drug metabolism [2] | Stability [3] | half-life [4] [h] | half-life [5] [h] | SMILES
Metabolite_Notdetected | Metabolite_Notdetected |  | > 48 | > 48 | CCCCNc1ccc(C(=O)OCCOCCOCCOCCOCCOCCOCCOCCOCCOC)cc1 [BENZONATATE]
Metabolite_Notdetected | Metabolite_Notdetected | Unstable |  |  | O=C([O-])[C@H]1/C(=C/CO)O[C@@H]2CC(=O)N21.[K+] [CLAVULANATE POTASSIUM]
Metabolite_Notdetected | Metabolite_Detected |  |  |  | CCN(CC)C(=O)/C(C#N)=C/c1cc(O)c(O)c([N+](=O)[O-])c1 [ENTACAPONE]
Metabolite_Notdetected | Metabolite_Notdetected |  | > 48 | > 48 | NS(=O)(=O)c1cc2c(cc1Cl)NCNS2(=O)=O [HYDROCHLOROTHIAZIDE]
Metabolite_Notdetected | Metabolite_Detected |  |  |  | COC1=C(OC)C(=O)C(CCCCCCCCCCO)=C(C)C1=O [IDEBENONE]
Metabolite_Detected | Metabolite_Detected | Unstable |  |  | CCCc1nc(C(C)(C)O)c(C(=O)OCc2oc(=O)oc2C)n1Cc1ccc(-c2ccccc2-c2nnn[nH]2)cc1 [OLMESARTAN MEDOXOMIL]
